Experimental data reported in the array DNA melting data of Ke et al. (doi:10.1101/2024.01.08.574731).

Columns and labels:
[1] = folding enthalpy; higher = less favourable; fluorescence melt of hairpins on a sequencing array, two-state fit; conditions: sodium 0.088 M
Summary of the method: (§1)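 Folding enthalpy and melting temperature come from bootstrapped two-state fits to Cy3 fluorescence of library hairpins carrying annealed Cy3 and quencher oligos on a sequenced MiSeq flow cell. Imaging was done in 50 mM Na-HEPES pH 8.0, 25 mM NaCl, stepping by 2.5 °C up to 60 °C, and signals were normalised to pre-quench Cy3 and to control constructs. Results of four replicates were combined by inverse variance, and fitted temperatures were raised by 9.35 °C to match UV melts.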

[2] = melting temperature; fluorescence melt of hairpins on a sequencing array, two-state fit, raised by 9.35 °C to match UV melts; conditions: sodium 0.088 M
Summary of the method: as §1

Sequence	folding enthalpy [1]	Tm [2]
GCACTGGGAAACTGGTGC ((((..(....)..))))	-33 kcal/mol	48.8 °C
GATGCGGGAAACCACACC (.((.((....)).)).)	-12.4 kcal/mol	26.7 °C
GCGGCAGCCGC ((((...))))	-10.9 kcal/mol	61.7 °C
GCGACTACGAAAGTACGC (((..(((....))))))	-25.8 kcal/mol	42.5 °C
GCCGAGGGAAACCTCGAC (.(((((....))))).)	-14.1 kcal/mol	49.5 °C
GTGGCCGGAAACGGCTAC ((.((((....)))).))	-20.4 kcal/mol	60.3 °C
GAATCAGGAAACTGATTC (((((((....)))))))	-42.6 kcal/mol	55.8 °C
GCCCAGACGAAAGTCGGC (((..(((....))))))	-15.7 kcal/mol	49.6 °C
GAGCAACGAAAGTTCCTC (((.(((....))).)))	-13.6 kcal/mol	32.3 °C
GAACGGGGAAACTCGTTC (((((.(....).)))))	-48.7 kcal/mol	50.8 °C
GCACTCCGAAAGGACTGC (((.(((....))).)))	-18.5 kcal/mol	40.4 °C
GGGAGTGGAAACGCTTCC ((.((.(....).)).))	-20.7 kcal/mol	39 °C
GACTGCGAAAGCAGAGTC ((((((....)))..)))	-11.8 kcal/mol	45.1 °C
GCTGATGGAAACATCGGC ((.((((....)))).))	-43 kcal/mol	54.1 °C
GGTTTCGAAAGAACAACC ((((((....)))..)))	-13 kcal/mol	30.4 °C
GTAGCCGGAAACAGCTAC (((((.(....).)))))	-22.2 kcal/mol	43.4 °C
GATCCGGCGACGGATC ((((((....))))))	-33.4 kcal/mol	67.4 °C
GCTGCACGAAAGTGTAGC (((.(((....))).)))	-43.9 kcal/mol	65 °C
GAGACGGGAAACCGCCTC (((.(((....))).)))	-33.7 kcal/mol	49.1 °C
GGCCTCGAAAGAGACGCC ((((((....)))..)))	-24.3 kcal/mol	47.7 °C
GGACATGGAAACGTGTTC (.(((.(....).))).)	-23.8 kcal/mol	35 °C
GCCCCGCGAAAGCGTCGC ((..(((....)))..))	-8.15 kcal/mol	28.8 °C
ATGTTGAAAAACAT (((((....)))))	-13 kcal/mol	37 °C

Sequence	folding enthalpy [1]	Tm [2]
GCGTAGTCGAAAGACCGC (((..(((....))))))	-28.9 kcal/mol	52 °C
GATCCAGTTGTGGATC ((((((....))))))	-38.6 kcal/mol	50.4 °C
GGCTTTGAAAAAAGCC ((((((....))))))	-38.5 kcal/mol	57.6 °C
GATCACCATCGTGATC ((((((....))))))	-31.8 kcal/mol	54.5 °C
GTAACCGAAAGGTGTAC ((((((....))).)))	-19.5 kcal/mol	41.3 °C
GATCCACTGTGGATC ((((((...))))))	-39.4 kcal/mol	51.6 °C
GTGCCGGGAAACCGGTGC (..((((....))))..)	-19.4 kcal/mol	52.7 °C
GCCTCAGGAAACCAAGGC ((((..(....)..))))	-28.6 kcal/mol	33.2 °C
GGGCTCGAAAGAGTCCC ((((((....))).)))	-26.1 kcal/mol	63.1 °C
GGATGAGGAAACTCATCC (((((((....)))))))	-43.5 kcal/mol	63.1 °C
GCAAGCGAAAGCTAGTGC ((((((....)))..)))	-17.8 kcal/mol	39.9 °C
GCGGCTCTCCGC ((((....))))	-26.3 kcal/mol	55.6 °C
GGCCTTGGAAACAGGGTC (.((.((....)).)).)	-25 kcal/mol	37.6 °C
GGCGCGGGAAACCACGCC ((((.((....)).))))	-48.2 kcal/mol	61 °C
GACGTGCGAAAGCAGTC (((.(((....))))))	-21.6 kcal/mol	54.9 °C
GATCCTCGTAGGATC ((((((...))))))	-34.2 kcal/mol	54.5 °C
GGTATATCGAAAGATACC (((..(((....))))))	-16.3 kcal/mol	33.6 °C
GTCAACGAAAGTTAAGAC ((((((....)))..)))	-19.2 kcal/mol	31.3 °C
GGGACAGGAAACTATCCC ((((.((....)).))))	-29.4 kcal/mol	35.4 °C
GCGTGAACACGC ((((....))))	-20.9 kcal/mol	68 °C
GATCAAACCTTTGATC ((((((....))))))	-30.1 kcal/mol	46 °C
GCGGTTTCGAAAGAACGC (((..(((....))))))	-26.5 kcal/mol	44.8 °C
GCGGTACGCCGC ((((....))))	-13.5 kcal/mol	67 °C

Sequence	folding enthalpy [1]	Tm [2]
GATCGGGTACCCGATC ((((((....))))))	-47.6 kcal/mol	64.9 °C
GTCTAGCGAAAGCTTGAC (((.(((....))).)))	-28.7 kcal/mol	54.2 °C
GCCGACGGAAACGTCGAC (.(((((....))))).)	-14.9 kcal/mol	55.4 °C
GCTCTGAAAAGAGC (((((....)))))	-21.6 kcal/mol	57.8 °C
CGCGGAGCTTTCCGCG ((((((....))))))	-20.8 kcal/mol	68.2 °C
GATCGCCCGAAAGGGATC (((..(((....))))))	-14.6 kcal/mol	34.5 °C
GACCTGCGAAAGCAAGTC (((.(((....))).)))	-25.3 kcal/mol	47.1 °C
AGGTTGAAAAACCT (((((....)))))	-20.5 kcal/mol	45.6 °C
GGACGTGGAAACACACCC ((..(((....)))..))	-7.91 kcal/mol	25 °C
GGTGTGCGAAAGCAGACC (((.(((....))).)))	-33.9 kcal/mol	64.4 °C
GGTTCTCGAAAGAGACC (((.(((....))))))	-20.9 kcal/mol	49.7 °C
GCCCTGCGAAAGCAGCGC ((.((((....)))).))	-17.5 kcal/mol	56.2 °C
GCACCCGGAAACGGGTAC (.(((((....))))).)	-12.7 kcal/mol	45.1 °C
GGGGTTGGAAACAGCCTC (.((.((....)).)).)	-21.6 kcal/mol	39.1 °C
GCCATGCGAAAGCGTCGC ((.(.((....)).).))	-12.7 kcal/mol	48 °C
CGCGACGGAAACGTGCG (((.(((....))))))	-28.3 kcal/mol	55.3 °C
GGTTACGAAAGTAGACC ((((((....))).)))	-25.3 kcal/mol	41.4 °C
GCCCTGGGAAACTGGGGC ((((..(....)..))))	-38 kcal/mol	51.5 °C
GAGTACGCGAAAGCGCTC (((..(((....))))))	-10 kcal/mol	34.6 °C
GCTAGGCGAAAGCGCAGC (((..((....))..)))	-15.8 kcal/mol	39.6 °C
GGGTGAGGAAACTTACCC ((((.((....)).))))	-35.7 kcal/mol	47.7 °C
GATCTCCGAAAGGAATC (((.(((....))))))	-14.4 kcal/mol	33.3 °C
GCGGCGCGAAAGCGTGGC ((..(((....)))..))	-20.7 kcal/mol	62 °C
